Assays:
[1] = tested on: 3T3-L1 mouse preadipocytes; assay: Adipocyte phenotypic screen: lipid accumulation by Nile Red; type: cell-based; details: for adipogenic activity in adipogenesis-related assays, in words: compounds 10 μM, 3T3-L1; for effect of co-treatment on the pro-adipogenic effects of 25: 10 μM with 25 (10 μM), Nile Red staining or adipogenic gene expression
Procedure, shortened: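 3T3-L1 preadipocytes were induced two days post-confluence with dexamethasone (1 μM), IBMX (0.5 mM) and insulin (1 μg/ml), plus DMSO (0.1%), test compound (10 μM), test compound with probe, or rosiglitazone (2 μM). They were stained with Nile Red and Hoechst at day 7 of differentiation, imaged, and harvested for RNA. Mean ± SD, n = 3.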

[2] = biological target: T1, human PGRMC2 (Homo sapiens, UniProt O15173); assay: In vitro gel-based competition of FFF probe 25 labeling of PGRMC2; type: binding
T1 sequence (O15173 1-223): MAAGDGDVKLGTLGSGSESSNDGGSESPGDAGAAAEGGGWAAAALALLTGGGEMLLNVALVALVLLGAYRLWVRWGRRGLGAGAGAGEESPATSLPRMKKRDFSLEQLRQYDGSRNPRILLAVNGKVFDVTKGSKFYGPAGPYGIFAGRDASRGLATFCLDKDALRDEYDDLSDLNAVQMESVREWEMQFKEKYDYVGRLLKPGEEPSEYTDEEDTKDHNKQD
Procedure, shortened: (§1)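 HEK293T cells were transfected with human PGRMC2 and lysed 48 hr later. Lysates (1 mg/mL) were incubated with probe and competitor or DMSO for 30 min at room temperature, UV-irradiated, clicked to TAMRA azide, and analysed by in-gel fluorescence. Blockade curves: mean ± SD (n = 3 or 4), four-parameter non-linear fit.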

[3] = biological target: T2, ZADH2 (Homo sapiens, UniProt Q8N4Q0); assay: MS-based competitive profiling with FFF 8: cross-reactivity with ZADH2; type: binding; details: competition of FFF 8 labeling
T2 sequence (Q8N4Q0 1-377): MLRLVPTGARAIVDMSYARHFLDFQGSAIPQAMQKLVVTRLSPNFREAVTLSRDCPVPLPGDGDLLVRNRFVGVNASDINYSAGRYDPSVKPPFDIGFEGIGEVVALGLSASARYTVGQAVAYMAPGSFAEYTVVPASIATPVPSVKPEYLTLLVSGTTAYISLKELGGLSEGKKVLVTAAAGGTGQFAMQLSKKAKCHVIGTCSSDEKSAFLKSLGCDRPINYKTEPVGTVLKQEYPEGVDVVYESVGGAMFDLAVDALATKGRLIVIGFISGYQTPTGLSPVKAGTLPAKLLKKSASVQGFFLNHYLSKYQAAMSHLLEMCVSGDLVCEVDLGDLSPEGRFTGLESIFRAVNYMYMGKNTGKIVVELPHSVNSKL
Procedure, shortened: (§2)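 SILAC-labeled HEK293T cells were used: heavy cells received FFF probe plus competitor and light cells received probe plus DMSO, in serum-free medium for 30 min at 37°C, followed by 365 nm UV for 10 min. Lysates (1.5 mg/mL) were mixed 1:1, clicked to biotin-azide, streptavidin-enriched, trypsin-digested and analysed by LC-MS. Ratios were averaged from ≥2 biological replicates.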

[4] = biological target: T3, PTGR2 (Homo sapiens, UniProt Q8N8N7); assay: In vitro LCMS-based activity assay for PTGR2; type: biochemical
[5] = biological target: T3, PTGR2; assay: cell-based
[6] = biological target: T3, PTGR2; type: binding
Procedure, shortened: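 HEK293T cells were transiently transfected with C-terminally FLAG-tagged human PTGR2 (pRK5, PEI). Cells at ~90% confluence were washed and treated in serum-free medium with probe plus competitor or DMSO for 30 min at 37°C, then irradiated at 365 nm for 10 min. Lysates (1 mg/mL) were clicked to TAMRA azide (25 μM) and fluorescence was read on gel. Curves: mean ± SD (n = 3 or 4), four-parameter fit.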

[7] = biological target: T3, PTGR2; type: cell-based; details: cells recombinantly expressing PTGR2
Procedure, shortened: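 HEK293T cells were co-transfected (PEI) with a UAS-luciferase reporter, GAL4-DBD or GAL4-DBD::PPARγ-LBD, and full-length PTGR2 as indicated. After 24 hr they were treated with DMSO, 15-keto-PGE2 (20 μM), test compounds, or rosiglitazone (2 μM) control. After 16 hr cells were lysed and luciferase activity was measured.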

[8] = biological target: endogenous PTGR2 (Homo sapiens, UniProt Q8N8N7); type: binding
Procedure, shortened: as §2

[9] = biological target: T4, PPARγ (Homo sapiens, UniProt P37231); assay: PPARγ luciferase reporter assay, direct modulation of PPARγ; type: cell-based
T4 sequence (P37231 238-503 limits assumed): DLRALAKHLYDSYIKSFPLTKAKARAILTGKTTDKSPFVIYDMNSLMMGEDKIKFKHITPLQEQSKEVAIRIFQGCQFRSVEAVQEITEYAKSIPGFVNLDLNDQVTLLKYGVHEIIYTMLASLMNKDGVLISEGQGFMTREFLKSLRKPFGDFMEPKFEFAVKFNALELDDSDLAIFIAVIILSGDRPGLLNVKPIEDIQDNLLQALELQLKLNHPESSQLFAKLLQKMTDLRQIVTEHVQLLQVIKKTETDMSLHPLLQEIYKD

[10] = biological target: cathepsin B (CTSB) (Homo sapiens, UniProt P07858); assay: Competition of FFF 9 labeling of the active-site proximal peptide of CTSB; type: binding
Procedure, shortened: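 Cells were treated with probe (200–250 μM) with or without competitor in serum-free DMEM, UV-crosslinked, and lysed. Probe-labeled proteins were clicked to light or heavy biotin-TEV-azide (100 μM final) with CuSO4, TBTA and TCEP. Samples were combined, streptavidin-enriched, trypsin-digested on bead and released by TEV cleavage (50 mM Tris pH 8, 0.5 mM EDTA, 1 mM DTT). Probe-modified peptides were quantified by LC-MS.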

[11] = tested on: non-adipocyte cell lines; assay: Lipid accumulation in non-adipocyte cell lines; type: cell-based
[12] = biological target: T1, human PGRMC2; type: binding; details: HEK293T cells
Procedure, shortened: as §1

[13] = biological target: T5, PGRMC2 (Mus musculus, UniProt Q80UU9); assay: Quantitative proteomic; type: binding
T5 sequence (Q80UU9 1-217): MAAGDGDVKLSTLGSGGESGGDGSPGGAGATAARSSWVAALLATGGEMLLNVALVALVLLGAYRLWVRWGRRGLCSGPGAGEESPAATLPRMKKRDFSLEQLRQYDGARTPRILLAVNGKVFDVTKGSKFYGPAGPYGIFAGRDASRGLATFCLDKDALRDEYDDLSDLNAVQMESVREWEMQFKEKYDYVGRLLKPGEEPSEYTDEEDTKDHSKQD

[14] = biological target: PGRMC1 (Mus musculus, UniProt O55022); assay: Quantitative proteomic; type: binding; details: 10 μM
Sequence of PGRMC1 (O55022 whole entry): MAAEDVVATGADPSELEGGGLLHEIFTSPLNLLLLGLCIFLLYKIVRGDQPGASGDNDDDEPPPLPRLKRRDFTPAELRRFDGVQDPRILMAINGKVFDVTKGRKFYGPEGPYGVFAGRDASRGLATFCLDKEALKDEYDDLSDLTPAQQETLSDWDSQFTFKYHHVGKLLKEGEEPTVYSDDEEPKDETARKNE

Sequence of endogenous PTGR2 (Q8N8N7 whole entry): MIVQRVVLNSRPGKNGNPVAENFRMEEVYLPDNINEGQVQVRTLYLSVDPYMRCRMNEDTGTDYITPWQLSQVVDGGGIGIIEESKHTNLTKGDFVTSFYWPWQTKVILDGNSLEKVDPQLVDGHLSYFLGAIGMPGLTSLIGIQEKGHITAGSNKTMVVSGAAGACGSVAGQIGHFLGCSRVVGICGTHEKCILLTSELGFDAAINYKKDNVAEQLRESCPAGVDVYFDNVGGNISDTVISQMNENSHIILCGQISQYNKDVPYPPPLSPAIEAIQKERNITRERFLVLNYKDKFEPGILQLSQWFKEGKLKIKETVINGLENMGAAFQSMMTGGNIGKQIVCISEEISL
T3 sequence (Q8N8N7 whole entry): as above

**Q.** For `CCCC(=O)N[C@@H](CC(C)C)C(=O)N[C@H]1CCCc2ccccc21` [Compound 29, (S)-2-butyramido-4-methyl-N-((S)-1,2,3,4-tetrahydronaphthalen-1-yl)pentanamide], which “adipogenic activity in adipogenesis-related assays, in words” value (“adipogenic activity” below) [1] is on record?
**A.** Its value is “inactive controls”.

**Q.** How did the “adipogenic activity” value [1] turn out when `C#CCCC1(CCC(=O)N[C@@H](C)C(=O)Nc2cc(OC)c3ccccc3c2)N=N1` [Compound 26, (S)-3-(3-(but-3-yn-1-yl)-3H-diazirin-3-yl)-N-(1-((4-methoxynaphthalen-2-yl)amino)-1-oxopropan-2-yl)propanamide] was run?
**A.** Its value is “much less adipogenic activity”.

**Q.** `C=CC1=C(C)c2cc3[nH]c(cc4nc(cc5[nH]c(cc1n2)c(C)c5CCC(=O)O)C(CCC(=O)O)=C4C)c(C)c3C=C` [protoporphyrn IX] was tested. Which IC50 [2] did it give?
**A.** Its IC50 is 130 nM.

**Q.** For `CC(C)(C)OC(=O)CN(Cc1ccc(Cl)cc1)Cc1ccc([N+](=O)[O-])s1` [GSK4112, reference compound], which “effect of co-treatment on the pro-adipogenic effects of 25” value [1] is on record?
**A.** Its value is “had no effect”.

**Q.** What does the source list for `COc1ccccc1N1CCN(C(=O)Cc2ccccc2)CC1` [Compound 22, 1-(4-(2-Methoxyphenyl)piperazin-1-yl)-2-phenylethan-1-one]?
**A.** cross-reactivity with ZADH2, sequence-related homolog of PTGR2 [3]: did not cross-react; increase in potency relative to 20, 15-keto-PGE2 reductase activity [4]: > 20 fold; IC50 [5]: ~700 nM; increase in potency relative to 20, competition of 8-labeling [6]: > 20 fold; rescue of 15-keto-PGE2-dependent PPARγ transcriptional activity [7]: concentration-dependent rescue; inhibition of FFF 8 labeling of endogenous PTGR2 ([8]; 5 μM, HEK293T cells): complete inhibition; proteome-wide selectivity in blocking FFF 8 labeling, in words ([8]; HEK293T cells): excellent selectivity; inhibition at 0.5 µM ([8]; read-out: inhibition of FFF 8 labeling of endogenous PTGR2): ~80%; direct modulation of PPARγ [9]: neither 22 nor 23 directly modulated PPARγ

**Q.** `CC(NC(=O)[C@H](Cc1ccccc1)NC(=O)OCc1ccccc1)C(=O)CF` (some centres unmarked) [Z-FA-FMK] was tested. Which “blockade of probe 9 interaction with CTSB peptide (aa 315–332)” value [10] did it give?
**A.** Its value is “blocked”.

**Q.** For `COc1ccccc1C1CCN(S(=O)(=O)Cc2ccccc2)CC1` [Compound 23, 1-(Benzylsulfonyl)-4-(2-methoxyphenyl)piperidine], which “direct modulation of PPARγ” value [9] is on record?
**A.** Its value is “neither 22 nor 23 directly modulated PPARγ”.

**Q.** Which results are given for `C#CCCC1(CCC(=O)N[C@@H](CC(C)C)C(=O)Nc2ccc3ccccc3c2)N=N1` [Compound 25, (S)-2-(3-(3-(but-3-yn-1-yl)-3H-diazirin-3-yl)propanamido)-4-methyl-N-(naphthalen-2-yl)pentanamide]?
**A.** lipid accumulation in non-adipocyte cell lines [11]: did not induce lipid accumulation; lipid accumulation, in words ([1]; Nile Red): one of the highest levels of lipid accumulation; labeling of recombinant human PGRMC2 by FFF probe [12]: strongly labeled; preferential enrichment of PGRMC2 by 25 over 26 (SILAC ratio) ([13]; 10 μM each, 30 min): > 3 fold; enrichment of PGRMC1 by 25 over 26 [14]: not preferentially enriched

**Q.** `CCOC(=O)C1Cc2ccccc2CN1C(=O)c1ccc(SC)s1` (centres unmarked) [SR8278, reference compound] was tested. Which “effect of co-treatment on the pro-adipogenic effects of 25” value [1] did it give?
**A.** The value was “blocked”.

**Q.** For `CCCC(=O)N[C@@H](C)C(=O)Nc1cc(OC)c2ccccc2c1` [Compound 28, (S)-N-(1-((4-methoxynaphthalen-2-yl)amino)-1-oxopropan-2-yl)butyramide], which “adipogenic activity” value [1] is on record?
**A.** Its value is “largely inactive”.

**Q.** How did the “adipogenic activity” value [1] turn out when `CCCC(=O)N[C@@H](CC(C)C)C(=O)NCCc1ccc2c(c1)OCO2` [Compound 30, (S)-N-(2-(benzo[d][1,3]dioxol-5-yl)ethyl)-2-butyramido-4-methylpentanamide] was run?
**A.** The value was “inactive controls”.

**Q.** `CCCC(=O)N[C@@H](CC(C)C)C(=O)Nc1ccc2ccccc2c1` [Compound 27, (S)-2-butyramido-4-methyl-N-(naphthalen-2-yl)pentanamide] was tested. Which “adipogenic activity” value [1] did it give?
**A.** The value was “active”.

**Q.** And the “blockade of 25 labeling of recombinant human PGRMC2 by competitor” value [12]?
**A.** The value was “blocked in a concentration-dependent manner”.

**Q.** What about the “competition of 25 (10 μM) enrichment of PGRMC2 (SILAC ratio)” value ([13]; 10× competitor) of the same molecule?
**A.** The value was over 3 fold.
